ChEMBL document CHEMBL5316288, “Synthetic Strategies for Improving Solubility: Optimization of Novel Pyrazolo[1,5-a]pyrimidine CFTR Activator That Ameliorates Dry Eye Disease” (J Med Chem, 2023)
In brackets after ≈: the same amount, converted by molar mass. Activity calls are given as the source filed them. No cut-off for these calls is given here.

Tests used:
[1] = target: T1, Cystic fibrosis transmembrane conductance regulator (Homo sapiens, UniProt P13569); test: Activation of human wild-type CFTR stably expressed in CHO-K1 cells co-expressing halide sensors YFP-H148Q/I152L assessed as CFTR-mediated iodide influx incubated for 10 mins by YFP fluorescence quenching assay; type: cell-based
Target sequence in this assay (P13569 whole entry): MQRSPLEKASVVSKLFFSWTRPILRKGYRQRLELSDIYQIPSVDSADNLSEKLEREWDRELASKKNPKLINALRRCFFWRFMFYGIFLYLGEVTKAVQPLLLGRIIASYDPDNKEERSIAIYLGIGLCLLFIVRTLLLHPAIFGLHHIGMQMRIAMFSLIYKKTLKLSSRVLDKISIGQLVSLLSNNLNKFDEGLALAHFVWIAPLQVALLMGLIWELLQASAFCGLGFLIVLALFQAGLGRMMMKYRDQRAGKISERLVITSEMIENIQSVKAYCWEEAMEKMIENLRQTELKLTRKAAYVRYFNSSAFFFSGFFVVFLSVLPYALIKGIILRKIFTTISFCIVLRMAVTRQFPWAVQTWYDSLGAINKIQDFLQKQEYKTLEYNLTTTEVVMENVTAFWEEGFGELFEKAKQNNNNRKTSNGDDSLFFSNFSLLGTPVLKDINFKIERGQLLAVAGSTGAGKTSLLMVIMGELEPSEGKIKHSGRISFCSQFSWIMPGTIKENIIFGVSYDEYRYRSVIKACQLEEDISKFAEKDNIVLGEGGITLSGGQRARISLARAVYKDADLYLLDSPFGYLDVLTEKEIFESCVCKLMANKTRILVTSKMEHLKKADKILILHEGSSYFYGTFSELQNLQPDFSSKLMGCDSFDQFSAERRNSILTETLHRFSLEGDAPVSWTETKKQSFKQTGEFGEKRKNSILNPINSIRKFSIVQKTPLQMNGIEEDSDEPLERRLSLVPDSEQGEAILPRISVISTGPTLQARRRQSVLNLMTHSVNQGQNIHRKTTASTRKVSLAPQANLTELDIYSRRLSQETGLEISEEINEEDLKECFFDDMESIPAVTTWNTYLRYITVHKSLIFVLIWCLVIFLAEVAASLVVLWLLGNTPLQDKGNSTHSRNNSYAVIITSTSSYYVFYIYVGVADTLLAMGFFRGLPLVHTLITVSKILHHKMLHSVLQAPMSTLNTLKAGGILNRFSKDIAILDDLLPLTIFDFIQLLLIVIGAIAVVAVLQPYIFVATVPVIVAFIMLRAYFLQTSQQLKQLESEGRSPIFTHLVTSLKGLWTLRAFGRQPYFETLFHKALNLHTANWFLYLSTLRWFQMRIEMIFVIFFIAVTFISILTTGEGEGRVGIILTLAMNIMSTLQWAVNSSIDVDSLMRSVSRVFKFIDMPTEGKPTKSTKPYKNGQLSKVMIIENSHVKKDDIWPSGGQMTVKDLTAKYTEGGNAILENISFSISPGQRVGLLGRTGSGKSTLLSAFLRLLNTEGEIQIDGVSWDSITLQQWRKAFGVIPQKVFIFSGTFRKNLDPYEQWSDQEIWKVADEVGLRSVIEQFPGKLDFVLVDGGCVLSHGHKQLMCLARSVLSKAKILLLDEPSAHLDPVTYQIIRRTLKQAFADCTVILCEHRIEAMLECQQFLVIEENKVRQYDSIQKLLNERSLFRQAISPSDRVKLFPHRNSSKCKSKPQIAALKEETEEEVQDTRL

[2] = Solubility of compound in PBS at 7.5 at 0.5 mg/ml incubated for 90 mins by LC-MS/MS analysis; type: physicochemical
Method in brief: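 Thermodynamic solubility: compound at 0.5 mg/mL in isotonic phosphate-buffered saline, pH 7.5, vortexed for 90 min. The solution was then filtered sequentially through 0.45, 1.2 and 5.0 μm filters. Concentration was measured by LC-MS/MS against a ≥6-point internal-standard calibration curve (weighted 1/x linear or quadratic) and back-calculated.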

[3] = target: T1, Cystic fibrosis transmembrane conductance regulator; test: Activation of human CFTR expressed in CHO-K1 cells assessed as increase in intracellular cAMP level at 10 uM incubated for 10 mins in presence of IBMX by Immunoassay; type: cell-based; settings: filed as activator
Target sequence in this assay (P13569 whole entry, looked up): as the sequence (P13569 whole entry) above

[4] = target: T1, Cystic fibrosis transmembrane conductance regulator; test: Activation of human wild-type CFTR stably expressed in CHO-K1 cells assessed as increase in chloride current at holding potential 0 mV at 30 uM by whole-cell patch-clamp assay; settings: filed as activator
Target sequence in this assay (P13569 whole entry, looked up): as the sequence (P13569 whole entry) above

EC50 [1] | solubility thermodynamic at 1.5 h ([2]; PBS, pH 7.5) | Structure (SMILES) | other results
370 nM |  | COc1ccc(-c2ccnc3cc(C(=O)N4CC[C@@H](NC(=O)OC(C)(C)C)C4)nn23)cc1OC | 
65 nM |  | COc1ccc(-c2ccnc3cc(C(=O)Nc4ccccc4)nn23)cc1OC | solubility thermodynamic at 1.5 h ([2]; buffer, pH 7.5, 1.5 h): 0.059 µM (≈ 0.0221 µg/mL)
17 nM |  | COc1ccc(-c2ccnc3cc(C(=O)Nc4ccc(C(=O)N5CCN(C(=O)OC(C)(C)C)CC5)cc4)nn23)cc1OC | 
8100 nM |  | COc1ccc(-c2ccnc3cc(C(=O)N4CCN(C)CC4)nn23)cc1OC | 
270 nM |  | COc1ccc(-c2ccnc3cc(C(=O)N4CCN(C(=O)OC(C)(C)C)CC4)nn23)cc1OC | 
840 nM |  | COc1ccc(-c2ccnc3cc(C(=O)N4CCN(c5ccccc5)CC4)nn23)cc1OC | 
2700 nM |  | COC(=O)c1ccc(NC(=O)c2cc3nccc(-c4ccc(OC)c(OC)c4)n3n2)c(Cl)c1 | 
200 nM | 1.82 µM (≈ 0.907 µg/mL) | COc1ccc(-c2ccnc3cc(C(=O)N4CCN(C(=O)c5ccccc5)C(C)(C)C4)nn23)cc1OC | 
730 nM |  | COc1ccc(-c2ccnc3cc(C(=O)N4CCN(Cc5ccccc5)CC4)nn23)cc1OC | 
710 nM |  | COc1ccc(-c2ccnc3cc(C(=O)NCc4ccc(N5CCOCC5)cc4)nn23)cc1OC | 
14 nM |  | COC(=O)c1ccc(NC(=O)c2cc3nccc(-c4ccc(OC)c(OC)c4)n3n2)cc1 | 
110 nM | 10.1 µM (≈ 4.74 µg/mL) | COc1ccc(-c2ccnc3cc(C(=O)N4CCN(C(=O)c5ccccc5)CC4)nn23)cc1OC | 
290 nM | 237 µM | COc1ccc(-c2ccnc3cc(C(=O)Nc4ccc(C(=O)N5CCN(C)CC5)cc4)nn23)cc1OC.Cl | 
470 nM |  | COC(=O)c1ccc(CNC(=O)c2cc3nccc(-c4ccc(OC)c(OC)c4)n3n2)cc1 | 
 | 159 µM (≈ 77 µg/mL) | COc1ccc(-c2ccnc3cc(C(=O)N4CCN(C(=O)c5ccccc5)[C@H](C)C4)nn23)cc1OC | 
42 nM | 0.341 µM (≈ 0.149 µg/mL) | COc1ccc(-c2ccnc3cc(C(=O)Nc4ccc(C(=O)O)cc4F)nn23)cc1OC | 
310 nM | 5.21 µM (≈ 2.18 µg/mL) | COc1ccc(-c2ccnc3cc(C(=O)Nc4ccc(C(=O)O)cc4)nn23)cc1OC | 
16000 nM |  | COc1ccc(-c2ccnc3cc(C(=O)Nc4ccc(C(=O)NCCN)cc4)nn23)cc1OC | 
7 nM |  | COc1ccc(-c2ccnc3cc(C(=O)Nc4ccc(N5CCOCC5)cc4)nn23)cc1OC | 
1700 nM |  | COc1ccc(-c2ccnc3cc(C(=O)N4CCN(C(=O)C5CC5)CC4)nn23)cc1OC | 
130 nM |  | COc1ccc(-c2ccnc3cc(C(=O)NC4CCCCC4)nn23)cc1OC | 
 |  | C=C[C@@]1(C)CC(=O)[C@]2(O)[C@@]3(C)[C@@H](O)CCC(C)(C)[C@@H]3[C@H](O)[C@H](OC(C)=O)[C@@]2(C)O1 | Activity [3]: Active; Activity [4]: Active
17000 nM |  | COc1ccc(-c2ccnc3cc(C(=O)N4CCNCC4)nn23)cc1OC | 
6000 nM |  | COc1ccc(-c2ccnc3cc(C(=O)N4CCN(C(C)C)CC4)nn23)cc1OC | 
6 nM |  | COc1ccc(-c2ccnc3cc(C(=O)Nc4ccc(OCCN5CCOCC5)cc4)nn23)cc1OC | 
700 nM |  | COc1ccc(-c2ccnc3cc(C(=O)N4CC(NC(=O)OC(C)(C)C)C4)nn23)cc1OC | 
310 nM | 1.42 µM (≈ 0.599 µg/mL) | COC(=O)C12CC(NC(=O)c3cc4nccc(-c5ccc(OC)c(OC)c5)n4n3)(C1)C2 | 
 | 1.39 µM (≈ 0.611 µg/mL) | COc1ccc(-c2ccnc3cc(C(=O)N[C@H]4CC[C@H](C(=O)OC)CC4)nn23)cc1OC | 
1400 nM |  | COc1ccc(-c2ccnc3cc(C(=O)N4CCN(C5CC5)CC4)nn23)cc1OC | 
 | 7.55 µM (≈ 3.31 µg/mL) | COc1ccc(-c2ccnc3cc(C(=O)N[C@H]4CC[C@@H](C(=O)OC)CC4)nn23)cc1OC | 
